Test results reported in ChEMBL document CHEMBL1800062, “Structure-activity relationships of carboline and carbazole derivatives as a novel class of ATP-competitive kinesin spindle protein inhibitors” (J Med Chem, 2011).
Active and inactive are the calls of the source. The rule behind the calls is not given here.

Tests used:
[1] = target: T1, Kinesin-like protein KIF23 (Homo sapiens) (UniProt Q02241); assay: Inhibition of MKLP-1 ATPase activity at 20 uM
T1 sequence (whole entry): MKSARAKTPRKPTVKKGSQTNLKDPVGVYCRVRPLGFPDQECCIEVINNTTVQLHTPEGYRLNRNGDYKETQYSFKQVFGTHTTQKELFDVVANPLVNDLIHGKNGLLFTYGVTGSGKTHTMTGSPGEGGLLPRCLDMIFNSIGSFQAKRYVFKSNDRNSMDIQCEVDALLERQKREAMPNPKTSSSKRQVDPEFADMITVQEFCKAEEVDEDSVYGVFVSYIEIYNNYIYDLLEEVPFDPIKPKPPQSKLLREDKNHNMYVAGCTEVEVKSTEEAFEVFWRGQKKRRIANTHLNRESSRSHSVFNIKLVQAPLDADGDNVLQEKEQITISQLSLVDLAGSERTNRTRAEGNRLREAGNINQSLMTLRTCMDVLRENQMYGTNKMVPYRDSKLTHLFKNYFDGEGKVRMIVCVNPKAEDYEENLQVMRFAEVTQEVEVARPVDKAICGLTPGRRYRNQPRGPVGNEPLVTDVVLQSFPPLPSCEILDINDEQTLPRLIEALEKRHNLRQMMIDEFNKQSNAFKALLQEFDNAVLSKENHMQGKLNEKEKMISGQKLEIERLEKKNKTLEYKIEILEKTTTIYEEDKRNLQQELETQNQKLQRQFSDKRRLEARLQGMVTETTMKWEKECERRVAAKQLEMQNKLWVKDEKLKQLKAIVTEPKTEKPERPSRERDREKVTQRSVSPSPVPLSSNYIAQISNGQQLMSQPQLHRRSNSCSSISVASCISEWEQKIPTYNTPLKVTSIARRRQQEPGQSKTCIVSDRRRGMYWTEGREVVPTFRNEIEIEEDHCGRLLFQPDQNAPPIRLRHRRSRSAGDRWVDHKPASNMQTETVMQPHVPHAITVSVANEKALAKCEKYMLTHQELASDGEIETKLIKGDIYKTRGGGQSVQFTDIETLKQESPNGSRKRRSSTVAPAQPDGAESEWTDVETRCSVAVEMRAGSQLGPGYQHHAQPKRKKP

[2] = system: HeLa; assay: Antimitotic activity in human HeLa cells assessed as cell cycle arrest after 24 hrs using DAPI staining by fluorescent microscopic analysis; type: functional
How it was run: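 HeLa seeded 10⁵ cells/well on glass chamber slides, 6 h at 37 °C/5% CO₂, then fresh medium with inhibitor (DMSO final 0.4% v/v) for 24 h. Fixed in 3% paraformaldehyde then −20 °C methanol; anti-α-tubulin (DM1A) and anti-phospho-histone H3 Ser10 immunostaining, DAPI counterstain. ≥500 cells per concentration visually scored mitotic/interphase/other; MI50 from dose-response curves, triplicate data points.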

[3] = target: T2, Kinesin-like protein KIF22 (Homo sapiens) (UniProt Q14807); assay: Inhibition of Kid ATPase activity at 20 uM
T2 sequence (whole entry): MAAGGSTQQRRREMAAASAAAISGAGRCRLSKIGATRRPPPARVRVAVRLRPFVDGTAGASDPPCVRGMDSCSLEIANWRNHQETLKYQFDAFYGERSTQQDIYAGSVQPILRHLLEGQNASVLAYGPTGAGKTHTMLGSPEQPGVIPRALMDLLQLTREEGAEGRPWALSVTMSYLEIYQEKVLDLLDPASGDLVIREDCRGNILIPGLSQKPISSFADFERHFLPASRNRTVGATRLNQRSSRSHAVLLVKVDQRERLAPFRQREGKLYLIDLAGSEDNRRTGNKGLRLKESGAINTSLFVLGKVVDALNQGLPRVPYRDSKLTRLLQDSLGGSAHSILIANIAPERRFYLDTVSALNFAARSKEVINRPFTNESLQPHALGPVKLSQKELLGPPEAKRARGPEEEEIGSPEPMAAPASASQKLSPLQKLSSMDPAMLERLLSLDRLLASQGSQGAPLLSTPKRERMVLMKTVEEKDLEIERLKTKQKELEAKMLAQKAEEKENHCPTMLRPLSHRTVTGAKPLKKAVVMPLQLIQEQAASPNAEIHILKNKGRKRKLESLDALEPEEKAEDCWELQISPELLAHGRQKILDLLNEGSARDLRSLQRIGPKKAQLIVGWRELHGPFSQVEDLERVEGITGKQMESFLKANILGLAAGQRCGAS

[4] = system: HeLa; assay: Antimitotic activity in human HeLa cells assessed as formation of monopolar spindles at 0.25 uM after 24 hrs using DAPI staining by fluorescent microscopic analysis; type: functional, cell-based
How it was run: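 HeLa given the stated inhibitor concentration for 24 h on glass chamber slides (DMSO final 0.4% v/v), then fixed in paraformaldehyde and cold methanol. Microtubules stained with anti-α-tubulin DM1A, mitotic chromosomes stained with anti-phospho-H3 Ser10, DNA stained with DAPI. Monopolar spindle phenotype in mitotically arrested cells scored by fluorescence microscopy.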

SMILES	inhibition [1]	MI50 [2]	inhibition [3]	Activity [4]
NC(=O)Nc1ccc2c(c1)[nH]c1cc(C(F)(F)F)ccc12	inactive	1.3 µM	inactive	
O=C1CCc2cc3c(cc2N1)[nH]c1cc(C(F)(F)F)ccc13	inactive	0.13 µM	inactive	Active
O=C1CCc2c(ccc3c2[nH]c2cc(C(F)(F)F)ccc23)N1	inactive	1.1 µM	inactive	
